Source: ChEMBL document CHEMBL1158748, “Microbial hydroxylation of bufalin by Cunninghamella blakesleana and Mucor spinosus” (J Nat Prod, 2005)

Experiments:
Format in all cases: functional, cell-based
HeLa = assay: Cytotoxicity against human HeLa cells after 72 hrs by MTT assay
Summary of the method: (§1)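 Cells kept in RPMI 1640 with 10% (v/v) FBS and plated in 96-well plates. Test compounds added at dilutions of 10^-3-10² µmol/L, then incubated 72 h at 37 °C under 5% CO₂. Survival read by MTT. IC50 taken as the concentration (µmol/L) giving 50% inhibition of cell growth.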

BGC-823 = assay: Cytotoxicity against human BGC823 cells after 72 hrs by MTT assay; conditions: BGC-823, 72 h; summary of the method: as §1
Bel-7402 = assay: Cytotoxicity against human Bel7402 cells after 72 hrs by MTT assay; conditions: Bel-7402, 72 h; summary of the method: as §1

| SMILES | IC50 (HeLa) [nM] | IC50 (BGC-823) [nM] | IC50 (Bel-7402) [nM] |
| --- | --- | --- | --- |
| C[C@]12CC[C@H](O)C[C@@]1(O)C[C@H](O)[C@@H]1[C@@H]2CC[C@]2(C)[C@@H](c3ccc(=O)oc3)CC[C@]12O | 22 | – | – |
| C[C@]12CC[C@H](O)C[C@H]1C[C@H](O)[C@@H]1[C@@H]2C[C@H](O)[C@]2(C)[C@@H](c3ccc(=O)oc3)CC[C@]12O | 60 | 5300 | 2900 |
| C[C@]12CC[C@H](O)C[C@H]1CC[C@@H]1[C@@H]2C[C@@H](O)[C@]2(C)[C@@H](c3ccc(=O)oc3)CC[C@]12O | 7.6 | 31 | 26 |
| C[C@]12CC[C@H](O)C[C@H]1CC[C@@H]1[C@@H]2CC[C@]2(C)[C@@H](c3ccc(=O)oc3)CC[C@]12O [BUFALIN] | 28 | 45 | 7 |
| C[C@]12CC[C@H](O)C[C@H]1CC[C@@H]1[C@@H]2C[C@H](O)[C@]2(C)[C@@H](c3ccc(=O)oc3)CC[C@]12O | 60 | 420 | 410 |
